# Screens from PubChem.
# KCNQ1 inh = inhibitors of human KCNQ1 channel, primary screen, cell-based, thallium flux, high-throughput | CHO-K1 KCNQ1, FluxOR thallium flux fluorescence; active compounds read high | B-score at 10 µM | actives 1.3% (n = 310,000);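 active = compounds whose thallium flux B-score, printed positive for inhibition, exceeds three library SD while starting fluorescence stays within three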;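 also: channel opened by potassium depolarization with thallium stimulus after 20 min compound exposure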
# Target sequence (P51787 whole entry, looked up): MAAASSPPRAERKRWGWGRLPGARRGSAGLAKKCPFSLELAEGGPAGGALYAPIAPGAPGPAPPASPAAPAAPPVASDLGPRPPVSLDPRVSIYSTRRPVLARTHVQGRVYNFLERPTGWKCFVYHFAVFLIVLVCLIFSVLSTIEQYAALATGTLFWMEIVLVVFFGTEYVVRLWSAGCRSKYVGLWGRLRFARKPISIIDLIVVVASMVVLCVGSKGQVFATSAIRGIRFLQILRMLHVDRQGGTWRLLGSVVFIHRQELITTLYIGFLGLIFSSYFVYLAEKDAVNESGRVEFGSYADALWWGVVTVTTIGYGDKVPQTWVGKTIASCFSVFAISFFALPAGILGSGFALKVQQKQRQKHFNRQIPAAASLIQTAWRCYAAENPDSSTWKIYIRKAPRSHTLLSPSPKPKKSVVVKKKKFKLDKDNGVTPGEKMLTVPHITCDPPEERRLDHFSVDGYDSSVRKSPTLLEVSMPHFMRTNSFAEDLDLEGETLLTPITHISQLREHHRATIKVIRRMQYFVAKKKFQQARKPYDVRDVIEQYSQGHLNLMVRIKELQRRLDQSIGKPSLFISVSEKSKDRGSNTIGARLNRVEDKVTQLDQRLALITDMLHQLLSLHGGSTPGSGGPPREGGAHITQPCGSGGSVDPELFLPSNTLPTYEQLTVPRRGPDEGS
# KCNQ1 pot = potentiators or activators of KCNQ1 channel, primary screen, cell-based, thallium flux, high-throughput; actives 0.35% (n = 310,000); Potassium voltage-gated channel subfamily KQT member 1 (Homo sapiens), P51787; CHO-K1 KCNQ1, thallium flux FluxOR fluorescence; active compounds read high; B-score at 10 µM;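 active = fluorescence ratio B-score, a plate-corrected score, at least three library SD, with initial intensity B-score within 5 SD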
#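 Assay system: stable KCNQ1 CHO-K1 line; medium: assay buffer, equal DMSO in all wells; timing: 90 min dye loading and 20 min compound exposure, both at room temperature; technique: kinetic FluxOR thallium fluorescence, 10-s 1-Hz baseline, 110-s post-stimulus read; read-out basis: B score of baseline-normalized fluorescence ratio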
# Cl transport mod = KCC2 cotransporter modulators, thallium flux, primary screen, cell-based, HEK293 KCC2, FluoZin-2 fluorescence, MLSMR. Solute carrier family 12 member 5 (Homo sapiens), Q9H2X9. KCC2 cells, thallium flux FluoZin-2 fluorescence. B-score of Tl+ flux slope (higher = more flux/activation; lower = inhibition) at 10 µM. actives 2.2% (n = 190,000);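 active = thallium flux slope and its plate-corrected score both differing from the plate sample mean at a set confidence after two filtering rounds, in either direction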;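 also: slope of fluorescence scaled to starting intensity during 10 to 20 s after thallium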
# KCNK9 block = KCNK9 potassium channel inhibitors, primary screen, HEK293 cells, thallium flux; B-score at 10 µM; Potassium channel subfamily K member 9 (Homo sapiens), Q9NPC2; FluxOR thallium flux fluorescence; active compounds read low; actives 1.2% (n = 310,000); AID 488922, 2010;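 active = ratio B-score over 3 SD below the library mean, with starting fluorescence within 5 SD of its mean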;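 also: negative B-score means less thallium flux so channel inhibition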
# KCNK3 inh = human KCNK3 channel inhibitors, primary screen, CHO cells, FluxOR thallium flux, B-score; Potassium channel subfamily K member 3 (Homo sapiens), O14649; FluxOR fluorescence; active compounds read low; B-score at 10 µM; actives 0.84% (n = 340,000); AID 602410, 2012;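 active = B-score under library mean minus 4 SD, starting fluorescence ratio at most library mean plus 5 SD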;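 also: more negative B-score means stronger inhibition of thallium flux through KCNK3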
# hERG protect = hERG rescue from dofetilide block, primary screen, cell-based, CHO-hERG, FluxOR thallium flux, dofetilide IC70; dofetilide IC70 present; Voltage-gated inwardly rectifying potassium channel KCNH2 (Homo sapiens), Q12809; actives 0.51% (n = 310,000); activation (rescue from dofetilide block), less the hit threshold, % at 10 µM;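 active = activation above the mean of controls blocked by dofetilide plus 5 SD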;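 also: thallium influx through hERG after potassium depolarization seen as dye fluorescence rise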
# Numbers stand for hits; i = inactive; nt = not tested or not shown. The list is not random: actives were taken first. Their share in the collection is about 4.1%.
SMILES,KCNQ1 inh,KCNQ1 pot,Cl transport mod,KCNK9 block,KCNK3 inh,hERG protect
S=C(Nc1ccc(Oc2ccccc2)cc1)NC1CCCC1,i,i,i,i,i,i
COc1ccc(NC(=O)c2nnn(CC(=O)Nc3ccc4c(c3)OCO4)c2N)c(OC)c1,i,i,nt,i,i,i
CCc1noc(C)c1C(=O)NNC(=O)c1ccc(N(CC)CC)cc1,nt,nt,nt,nt,i,nt
COc1ccc2nc(/N=C/c3c(C)[nH]n(-c4ccc(C)cc4)c3=O)sc2c1,i,39,53.9,i,i,10.2
O=P(c1ccccc1)(c1ccccc1)N(c1ccccc1)c1ccccc1,7,i,i,i,i,i
COc1ccc(N2C(C(C)=O)=NN(c3ccccc3)C2c2cccs2)cc1 (stereo not given),7,i,i,i,i,i
CCN(c1ccc(NC(=O)c2ccc(Cl)nc2)cc1)C(C)C,i,i,i,i,i,5.9
COc1ccc(S(=O)(=O)NNc2nc(C)cc(C)n2)cc1Br,i,i,nt,i,i,i
N=c1oc2cc(O)ccc2cc1C(=O)Nc1ccc(Br)cc1,8,i,nt,i,i,i
CCOc1cccc(-c2c(C(=O)N/N=C(\C)c3ccncc3)nnn2-c2nonc2N)c1,i,i,nt,i,i,i
O=C(O)c1ccc2c(c1)C1C=CCC1C(c1cc3c(cc1Br)OCO3)N2 (stereo not given),i,i,nt,i,i,i
Nc1ccccc1C(=O)N1O[C@@H]2C=C[C@H]1CC2,nt,nt,nt,nt,i,nt
O=C(c1ccc(O)cc1)c1ccc(O)cc1O,i,i,i,i,i,i
COc1cccc(CNC(=O)CCNC(=O)C2CCN(S(=O)(=O)c3ccccc3)CC2)c1,i,i,nt,i,i,i
Oc1ccc(/C=N/NC(=S)Nc2cccnc2)cc1O,i,i,i,i,i,i
Cc1ccc2nc(/C(C#N)=C\c3ccc(N4CCCCC4)c([N+](=O)[O-])c3)[nH]c2c1,8,i,i,i,i,i
Cc1cccc(N=C2NC(=O)/C(=C/C=C/c3ccco3)S2)c1C,i,i,4.35,i,i,i
O=C(c1ccco1)N1CCN(c2nc(C3CC3)nc3c2nnn3Cc2ccccc2Cl)CC1,6,i,i,i,i,i
O=C(N/N=C/c1cc([N+](=O)[O-])ccc1O)c1cc(-c2ccccc2)nc2ccccc12,7,i,i,i,i,i
O=C(CCC(=O)c1cccs1)NNC(=O)c1ccc(Cl)cc1,nt,nt,nt,nt,i,nt
COCC1CCCN(C(=O)c2cc(COc3ccc4ncccc4c3)on2)C1 (stereo not given),6,i,nt,i,i,i
Cc1nn(C)cc1/C=C/C(=O)c1ccc(O)cc1,i,i,i,i,i,6.2
CCNC(=S)N1CCC(C(O)(c2ccccc2)c2ccccc2)CC1,i,i,i,i,i,i
COc1cc2c(cc1OC)C(c1ccccc1)N(C(=O)c1ccccc1)CC2 (stereo not given),i,i,nt,i,i,i
COc1ccccc1NC(=O)CC(=O)c1cccc([N+](=O)[O-])c1,i,i,nt,i,i,i
Cc1ccc(N=Nc2ccc(O)c3ncccc23)cc1,i,16,11.2,i,i,19.8
CCn1c(=S)[nH]c2cc(C(=O)OC)ccc2c1=O,i,i,9.2,i,i,i
CCOC(=O)c1ccccc1NC(=O)N[C@@H](C)C(=O)OC,i,i,-3.37,i,i,i
